An excerpt weighted towards active compounds, which were near 2.2% of everything screened.
PPC-1+TRAIL kill = PPC-1 cancer cell killing with TRAIL present | PPC-1 cells + TRAIL, ATPLite viability luminescence | AID 1443 | hit rate 0.41% among 220,000 | cell killing (% activity), % at 4 µM or 5 µM;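 active means cell killing above 50% in the first pass at 4 µM, then a duplicate retest at 5 µM averaging 50% or more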;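 further: plate controls were cells with TRAIL plus DMSO for no effect and medium-only wells lacking cells for full effect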
NF-kB expr up = raises NF-kB expression in human neuronal cells | NF-kB reporter expression; stronger effect = higher value | fold change at 12.5 µM | hit rate 1.6% among 190,000; in the data active means fold change above about 3.3
FLuc act counter = affects firefly luciferase, flagging false hits in luciferase stimulation screens; P08659; ATPlite luciferase biochemical, luminescence, 10 min; 0 = ATP-free wells, 1 = DMSO control; activation factor at 10 µM; 200,000 tested, under 10 active; AID 1027;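 active means luciferase activation factor, scaled between plate controls, of at least 2 with compound at 10 µM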
Target sequence (P08659 whole entry, looked up): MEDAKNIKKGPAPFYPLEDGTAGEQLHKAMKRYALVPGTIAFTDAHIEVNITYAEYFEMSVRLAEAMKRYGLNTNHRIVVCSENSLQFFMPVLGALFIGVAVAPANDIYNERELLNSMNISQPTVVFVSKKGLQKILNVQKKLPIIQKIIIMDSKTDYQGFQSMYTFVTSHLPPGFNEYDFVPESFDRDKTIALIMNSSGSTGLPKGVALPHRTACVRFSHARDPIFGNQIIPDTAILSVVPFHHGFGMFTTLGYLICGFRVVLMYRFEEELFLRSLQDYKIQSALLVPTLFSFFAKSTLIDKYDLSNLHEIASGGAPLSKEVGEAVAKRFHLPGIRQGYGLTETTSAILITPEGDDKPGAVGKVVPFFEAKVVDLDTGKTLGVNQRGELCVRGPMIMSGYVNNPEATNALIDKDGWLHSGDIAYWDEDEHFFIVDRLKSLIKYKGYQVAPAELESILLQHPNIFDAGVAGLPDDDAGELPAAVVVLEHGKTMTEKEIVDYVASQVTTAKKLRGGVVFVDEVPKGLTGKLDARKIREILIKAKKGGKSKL
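Material: Luciferase/luciferin reagent mix; Doses: test compounds dosed from 2 mM stocks in 100% DMSO; Schedule: 10 min incubation after luciferase reagent addition, room temperature; Measured by: luminescence from luciferase reaction; Read-out: luminescence gain marking luciferase activators.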
C8 TRAIL sens = sensitizes caspase-8 expressing cells to TRAIL | NB7+C8 cells + TRAIL, ATPlite viability luminescence | inhibition (viability loss, TRAIL sensitization), % at 10 µM | hit rate 1% among 360,000;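 active means compounds causing at least 50% loss of cell viability in the single-dose screen, relative to plate controls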
APP 5'UTR act = activates APP 5'UTR luciferase reporter | SH-SY5Y APP 5'UTR luciferase reporter, luminescence; zero percent = DMSO vehicle wells | activation, % at 2 µM | hit rate 1% among 190,000 | AID 1276;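 active means activation above a set limit, based on mean plus 3 SD of controls, cut at about 140% in these data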
FLuc inh counter = Photinus pyralis luciferase inhibition counter-screen; P08659; ATPLite firefly luciferase biochemical luminescence, 10 min; inhibition, % at 10 µM; hit rate 1.5% among 200,000;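 active means inhibition above about 50% when tested at 10 µM, limit read from the data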
Numbers without * were called inactive; / = no result shown.

SMILES	PPC-1+TRAIL kill	NF-kB expr up	FLuc act counter	C8 TRAIL sens	APP 5'UTR act	FLuc inh counter
COc1ccc(C(c2nnnn2-c2ccc(OC)cc2)N2CCC(n3c(=O)[nH]c4ccccc43)CC2)cc1 (stereo not drawn)	/	/	/	14.3	/	/
O=C(O)c1ccc(-[n+]2c(-c3ccccc3)cc(-c3ccccc3)cc2-c2ccccc2)cc1	/	/	/	3.9	/	/
COc1ccc(C(c2nnnn2C2CCCC2)N2CCC3(CC2)C(=O)NCN3c2ccccc2)cc1 (stereo not drawn)	/	/	/	-5.6	/	/
CCCOC(=O)c1ccc(-[n+]2c(-c3ccccc3)cc(-c3ccccc3)cc2-c2ccccc2)cc1	/	/	/	58.3*	/	/
Nc1ccccc1C(=O)OCC(=O)c1ccc2c(c1)OCCO2	-7.2	1.71	0	4.9	6.3	97.1*
O=C(c1cccnc1)N1Cc2ccccc2-n2nncc2C1	/	/	/	3.2	/	/
CSCCC(c1nnnn1-c1c(C)cccc1C)N1CCC2(CC1)C(=O)NCN2c1ccccc1 (stereo not drawn)	/	/	/	14.6	/	/
O=c1[nH]c2ccccc2n1C1CCN(C(c2cccc3ccccc23)c2nnnn2-c2ccc3c(c2)OCCO3)CC1 (stereo not drawn)	/	/	/	18.7	/	/
O=C(NCC1=C(c2cccc3ccccc23)C[C@@H]2CC[C@H]1N2Cc1ccco1)c1ccc([N+](=O)[O-])cc1	/	/	/	-3.0	/	/
COc1ccc(-c2cc(-c3ccccc3)[n+](C)c(-c3ccccc3)c2)cc1	47.4	0.87	1.1	36.0	1.6	-9.3
CC(C)N(C(=O)CCl)c1ccccc1	/	/	/	91.0*	/	/
O=C(c1ccccc1)C(CN1CCCC1)c1ccccc1 (stereo not drawn)	57.4*	0.97	1.1	19.5	-92.1	-6.4
CC1=CC2OC3CC4OC(=O)C=CC=CC(=O)OCCC(C)C(O)C(=O)OCC2(CC1)C4(C)C31CO1 (stereo not drawn)	/	/	/	56.3*	/	/
COc1ccc(-n2nnnc2C(CCSC)N2CCC3(CC2)C(=O)NCN3c2ccccc2)cc1 (stereo not drawn)	/	/	/	-1.5	/	/
CC1CC2CC(=O)CCC2(C)C2CCC3(C)C(O)CCC3C12 (stereo not drawn)	/	/	/	6.9	/	/
CC1=CC2OC3CC4OC(=O)C=CC=CC(C(C)O)OCC(O)C5(C)OC5C(=O)OCC2(CC1O)C4(C)C31CO1 (stereo not drawn)	/	/	/	67.1*	/	/
CN(C)C(Cc1ccccc1)C(=O)c1ccccc1 (stereo not drawn)	28.9	1.25	1	8.6	-0.6	1.8
O=c1[nH]c2ccccc2n1C1CCN(C(c2cc3ccccc3o2)c2nnnn2-c2ccc3c(c2)OCCO3)CC1 (stereo not drawn)	/	/	/	86.5*	/	/
CC(O)C1C=CC=CC(=O)OC2CC3OC4C5OC5(C)C(O)CC4(COC(=O)C(O)C(C)CCO1)C2(C)C31CO1 (stereo not drawn)	/	/	/	62.0*	/	/
Brc1ccc(-[n+]2c(-c3ccccc3)cc(-c3ccccc3)cc2-c2ccccc2)cc1	/	/	/	56.2*	/	/
O=C1NCN(c2ccccc2)C12CCN(C(c1ccnc3ccccc13)c1nnnn1-c1ccc3c(c1)OCCO3)CC2 (stereo not drawn)	/	/	/	-2.6	/	/
Cc1ccccc1-[n+]1c(-c2ccccc2)cc(-c2ccccc2)cc1-c1ccccc1	/	/	/	67.5*	/	/
COc1ccc(C(CC(=O)N2CCC3(CC2)OCCO3)NS(=O)(=O)c2ccc(OC)cc2)cc1 (stereo not drawn)	54.1*	1.42	1.1	0.6	15.4	-6.8
O=C1NCN(c2ccccc2)C12CCN(C(c1cccc3ccccc13)c1nnnn1C1CCCCC1)CC2 (stereo not drawn)	/	/	/	-10.4	/	/
COc1ccc(-[n+]2c(-c3ccccc3)cc(-c3ccc(C)cc3)cc2-c2ccccc2)cc1	/	/	/	57.0*	/	/
Oc1ccccc1-[n+]1c(-c2ccccc2)cc(-c2ccccc2)cc1-c1ccccc1	/	/	/	30.8	/	/
CC[C@H](C)[C@@H]1NC(=O)CNC(=O)c2csc(n2)[C@H](C(C)(C)O)OC(=O)C(C)(C)[C@H](CCCC(C)(Cl)Cl)OC(=O)c2csc1n2	/	/	/	49.7*	/	/
O=c1[nH]c2ccccc2n1C1CCN(C(CCc2ccccc2)c2nnnn2Cc2ccccc2)CC1 (stereo not drawn)	/	/	/	91.3*	/	/
CC1CCOC(=O)C=CC=CC(=O)OC2CC3OC4C5OC5(C)C(O)CC4(COC(=O)C1O)C2(C)C31CO1 (stereo not drawn)	/	/	/	69.0*	/	/

Assay outcomes (PubChem)
